# Assay outcomes from PubChem.
# This is a sample that favours compounds with a hit; in the whole collection about 6.9% have one here.
# Calb biofilm kill: kills Candida albicans biofilms; C. albicans biofilm + clotrimazole, Alamar Blue; inhibition, % at 6 µM; 0.14% of 85,000 active;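 active = inhibition above 20%; inactive = inhibition below 20%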;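 note: preformed 24 hr biofilms exposed to compound for 48 hr; 0% = biofilm without compound and 100% = blank killed by clotrimazole plus chlorhexidine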
# tolC growth inh: blocks growth of E. coli BW25113 tolC mutant. OD615. growth inhibition, % at 10 µM (by protocol). 2.2% of 65,000 active;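 active = growth inhibition at or above a cutoff equal to the mean over every tested compound plus 3 SD, cut at about 60% in these data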;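 note: growth measured after 20 h incubation at 37 °C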
#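 Test system: tolC-deleted E. coli BW25113 | Medium: LB with kanamycin 50 µg/mL | Compound dosing: Single concentration, 10 µM final per compound | Schedule: 37 °C, 20 h exposure | Measured by: OD at 615 nm | Evaluation: Percent growth inhibition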
# PTK2B oligo ant: antagonists of human Pyk2 oligomerization | Q293 cells, Pyk2 FERM NanoBiT luminescence; active compounds read low | 0.83% of 99,000 active | Q14289 | z-score (the deposit names both 25 µM and 10 µM);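 active = Z-score of -3 or lower, scaled per plate to the spread of control and sample wells; inactive = z-score above -3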;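 note: negative z-score means lost luminescence so less FERM oligomerization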
# PostGolgi ctrl: inhibits growth of the yeast control strain; efflux-deficient yeast background strain, growth absorbance A615, 16 h; inhibition, % at 10 µM; 5% of 98,000 active; AID 738; in the data active = inhibition above about 30%
# FAK blocker: inhibitors of human focal adhesion kinase | Q05397 | biochemical FAK kinase activity assay | 0.84% of 97,000 active | inhibition, %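 (tested at 7 µM)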;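 note: 0% = DMSO and 100% = reference compound high control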
# PostGolgi yeast: growth inhibition of a yeast mutant, post-Golgi transport screen; inhibition, % at 10 µM; post-Golgi transport phenotypic cell assay; 0.9% of 98,000 active; in the data active = inhibition above about 30%;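 note: yeast cells grown in 1536-well plates; yeast grown about 18 h at 30C before absorbance read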
# FAK inh conf: FAK (human) inhibition confirmed. shares compounds with FAK blocker. FAK kinase biochemical inhibition assay. inhibition, % at 7 µM. 28% of 750 active
# The depositor's hits bear a star; x = no result shown. Cut-off read from the data, not from the text of the source, unless noted: active = inhibition above about 19%; inactive = the rest.
SMILES,Calb biofilm kill,tolC growth inh,PTK2B oligo ant,PostGolgi ctrl,FAK blocker,PostGolgi yeast,FAK inh conf
O=C(CSc1nc2ccccc2c(=O)n1Cc1ccco1)N1CCCCCC1,0,4,-1,27,36*,2,10
O=C(N/N=C1/C(=O)c2cccc3cccc1c23)c1ccc(Cl)cc1,x,x,-0.01,11,92*,37*,87*
COCCOC(=O)C1=C(C)NC2=C(C(=O)CC(c3cccs3)C2)C1c1ccsc1 (centres undefined),5,13,-2,9,23*,1,19*
CC12CCC(C(=O)NCc3ccc4c(c3)OCO4)(OC1=O)C2(C)C (centres undefined),4,9,0.38,33*,1,10,x
COc1cc(Cl)cc2c1Sc1ccccc1/C2=C/CCN(C)C,7,x,0.41,x,1,x,x
Cc1cccc(C)c1NC(=O)CSc1nnc(-c2ccco2)c(-c2ccco2)n1,7,x,-0.16,9,35*,1,10
OCCNCc1ccc(OC2CCCC2)cc1,7,-6,0.28,4,-7,0,x
CSc1nc(-c2ccccc2)nc2c1COC(C)(C)C2,7,3,-0.76,6,-5,-2,x
COc1ccccc1OC(C)c1nnc(SCC(=O)Nc2c(C)n(C)n(-c3ccccc3)c2=O)n1-c1ccccc1 (centres undefined),x,x,-0.16,4,-4,-10,x
CCCCc1ccc(-c2csc(/C(C#N)=C/c3ccco3)n2)cc1,x,x,0.63,x,x,x,x
O=C(Oc1ccc2c(c1)OCO2)c1cc2c(s1)CCC2,1,-9,1.2,3,24*,-6,3
CCOC(=O)c1c(C)[nH]c(O)c1C=Nc1ccccc1,x,x,1.2,0,34*,23,16
CCNCCNc1ccc(Cl)cc1[N+](=O)[O-],x,x,0.2,x,-2,x,x
COc1cccc(-c2nc(-c3ccccn3)no2)c1,-4,x,x,-5,98*,0,-2
Cc1ccc(C2CC(c3cccs3)=NN2C(=O)c2ccc(Br)o2)cc1 (centres undefined),20,x,-1.4,83*,4,93*,x
Cc1cc2c(C)nc(-c3ccccc3)nc2o1,0,-13,0.43,17,25*,-13,-1
CCN1CCN(c2nc(-c3ccncc3)nc3ccccc23)CC1,5,x,x,6,-3,8,x
O=C(c1cccc(S(=O)(=O)N2CCCC2)c1)N1CCN(c2ccccc2F)CC1,x,-2,0.76,10,35*,-1,-1
O=C(COC(=O)c1ccco1)Nc1ccc2c(c1)OCO2,3,-4,-0.75,2,x,0,x
Cc1ccc(SCc2ccc(C(=O)NCc3ccncc3)cc2)cc1,x,x,-0.25,5,43*,1,3
CCOc1ccccc1N1CCN(C(=O)C2c3ccccc3Oc3ccccc32)CC1,-5,x,1,17,6,-6,x
O=[N+]([O-])c1cccc(/C=C/c2nc3ccc([N+](=O)[O-])cc3[nH]2)c1,x,x,-2,72*,34*,8,21*
Cc1cc(OCC(C)C)ccc1/C(O)=C1/C(=O)C(=O)N(Cc2cccnc2)C1c1ccncc1 (centres undefined),-5,x,0.32,x,-4,x,x
